High-throughput results from PubChem BioAssay.
Hits are enriched below; roughly 3.1% of the tested compounds scored in any of these assays.
Apaf1 inhib = inhibitors of human Apaf-1 apoptosome, primary screen, biochemical, DEVD-Rh110 fluorescence, uHTS. Apoptotic protease-activating factor 1 (Homo sapiens), O14727. reconstituted apoptosome caspase-3 activity. inhibition, % at 20 µM. actives 0.71% (n = 330,000). AID 489030, 2010; active = inhibition of at least 40% at 20 µM;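 also: plate controls were DMSO wells for no effect and DEVD-CHO caspase inhibitor wells for full effect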
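Assay system: Apoptosome proteins | Medium: pH 7.5 Hepes buffer with CHAPS, BSA, DTT | Also added: Cytochrome c and DEVD-Rh110 substrate | Times: 30 min plus 50 min, RT | Detection: Rhodamine 110 fluorescence at Ex 480/Em 540 nm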
MEKK2 WT-MEK5 = modulators of MEK5 binding to wildtype MEKK2, primary screen, biochemical, multiplex bead flow cytometry, Alexa488-MEK5; actives 1.1% (n = 290,000); binding response (% of control), % at 10 µM; Mitogen-activated protein kinase kinase kinase 2 (Homo sapiens), Q9Y2U5; Alexa488-MEK5 binding to MEKK2 WT; actives lie on both sides; in the data active = binding response below about 67% or above about 130%
MEKK3 PB1 HTS = modulators of MEKK3-MEK5 PB1 binding, primary screen, biochemical, wildtype MEKK3, multiplex bead flow cytometry, Alexa488-MEK5 | bead-based flow cytometry, Alexa488-MEK5 binding to MEKK3; actives lie on both sides; 0 = blocked by unlabeled MEK5, 100 = vehicle | actives 1.4% (n = 290,000) | binding response (% of control), % at 10 µM | AID 1529, 2009 | Mitogen-activated protein kinase kinase kinase 3 (Homo sapiens), Q99759;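 active = binding response more than 3 SD above or below the average of its plate-row segment, actives on both sides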;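 also: Alexa488 bead fluorescence after subtracting the streptavidin-only scavenger bead signal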
Target sequence (Q99759 whole entry, looked up): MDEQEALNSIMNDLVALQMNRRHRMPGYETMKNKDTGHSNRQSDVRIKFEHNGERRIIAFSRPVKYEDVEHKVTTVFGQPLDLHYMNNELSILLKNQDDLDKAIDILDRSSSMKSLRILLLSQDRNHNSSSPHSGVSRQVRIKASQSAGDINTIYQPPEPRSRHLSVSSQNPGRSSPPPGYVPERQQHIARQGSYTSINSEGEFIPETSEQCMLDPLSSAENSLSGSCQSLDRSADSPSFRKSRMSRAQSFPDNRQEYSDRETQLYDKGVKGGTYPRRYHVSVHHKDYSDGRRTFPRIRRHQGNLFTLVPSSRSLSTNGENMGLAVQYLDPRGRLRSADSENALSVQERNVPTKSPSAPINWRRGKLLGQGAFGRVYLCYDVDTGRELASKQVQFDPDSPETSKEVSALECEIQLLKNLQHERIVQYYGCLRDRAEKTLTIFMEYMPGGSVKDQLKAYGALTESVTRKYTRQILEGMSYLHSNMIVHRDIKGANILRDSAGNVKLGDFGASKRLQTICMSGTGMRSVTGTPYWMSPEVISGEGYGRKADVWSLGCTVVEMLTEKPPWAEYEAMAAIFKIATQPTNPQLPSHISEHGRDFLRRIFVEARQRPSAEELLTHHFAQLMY
MEKK2 mut-MEK5 = MEK5 binding signal on mutant MEKK2 PB1, primary screen, biochemical, multiplex bead flow cytometry, Alexa488-MEK5. Alexa488-MEK5 binding to MEKK2 mutant. percent response, % at 10 µM. actives 0.35% (n = 290,000). AID 1530, 2009; in the data active = percent response above about 24%, passing the limit was not always enough
UBC13 polyUb = UBC13 polyubiquitin chain formation inhibitors, primary screen, biochemical, TR-FRET, uHTS. Ubiquitin-conjugating enzyme E2 N (Homo sapiens), P61088. inhibition, % at 20 µM. actives 0.47% (n = 330,000). AID 485273, 2010; in the data active = inhibition above about 45%, passing the limit was not always enough
PREPL inhibitor = PREPL enzyme inhibitors, primary screen, biochemical, fluorescence polarization | Prolyl endopeptidase-like (Homo sapiens), Q4J6C6 | actives 0.68% (n = 320,000) | inhibition, % at 5.96 µM | recombinant PREPL, fluorescence polarization activity-based probe; in the data active = inhibition above about 43%;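 also: 0% = enzyme with DMSO and 100% = wells lacking enzyme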
MEKK2wt confirm = modulators of MEK5 binding to wildtype MEKK2, confirmation, biochemical, single concentration, multiplex bead flow cytometry | shares compounds with MEKK3 PB1 HTS | Alexa488-MEK5 binding to MEKK2 WT; actives lie on both sides | binding response (% of control), % at 10 µM | actives 2.4% (n = 5,900) | AID 1892, 2009; in the data active = binding response below about 16% or above about 210%; inactive = in between
MEKK2mut confirm = mutant MEKK2 PB1-MEK5 binding signal retest – biochemical, single concentration, multiplex bead flow cytometry, confirmation; AID 1893, 2009; actives 2% (n = 5,900); Alexa488-MEK5 binding to MEKK2 mutant; percent response, % at 10 µM; shares compounds with MEKK3 PB1 HTS; in the data active = percent response mostly above about 71%, no sharp cut-off; inactive = mostly below about 38%;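 also: higher means compound restores mutant binding toward wildtype level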
MEKK3 confirm = MEKK3 wild-type PB1 binding to MEK5, inhibitors, confirmation, biochemical, bead multiplex flow cytometry, single concentration, wildtype | shares compounds with MEKK3 PB1 HTS | Alexa488-MEK5 binding to MEKK3; hits give low values | binding response (% of control), % at 10 µM | actives 1.8% (n = 5,900) | AID 1894, 2009;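 active = binding response below 72% of control, or above a set upper limit, though filed actives all read lower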;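 also: 100% = DMSO only wells and 0% = binding blocked by excess unlabeled MEK5; lower values mean stronger disruption of MEK5 binding to MEKK3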
Active calls of the source: *; nt = no result given; [ ] = another dose, or the depositor's remark.

SMILES	Apaf1 inhib	MEKK2 WT-MEK5	MEKK3 PB1 HTS	MEKK2 mut-MEK5	UBC13 polyUb	PREPL inhibitor	MEKK2wt confirm	MEKK2mut confirm	MEKK3 confirm
CCN(CC)S(=O)(=O)c1ccc(OC)c(NC(=O)c2cc3c(=O)n4ccccc4nc3s2)c1	-1	104	130*	0	4	7	102	-1	105
Cc1cc(-c2ccccc2)nc(N/N=C/c2ccccc2F)n1	0	111	110	12	7	17	nt	nt	nt
CCCCCc1cc(=O)oc2c(C(CCN3CCCC(C)C3)c3ccc4c(c3)OCO4)c(OC)cc(OC)c12 (centres undefined)	66*	302*	122*	74*	-8	5	270*	109*	118
Cc1csc(SC(C)C(=O)Nc2ccccc2C)n1 (centres undefined)	-4	nt	nt	nt	8	-4	nt	nt	nt
C#CCn1cc(C=C2C(=O)c3ccccc3C2=O)c2ccccc21	nt	80	36*[inhibitor]	-1	nt	nt	91	-4	101
O=C(COC(=O)c1cccc([N+](=O)[O-])c1)c1ccc(OCc2ccccc2)cc1	11	100	96	-1	4	1	nt	nt	nt
CC[C@@H]1CC=C[C@H]2[C@H]1C(=O)N(Cc1ccccc1)[C@H]2c1ccc2ccccc2c1	15	94	79*[inhibitor]	-7	-8	nt	99	14	102
Cc1[nH]n(-c2ccc(F)cc2)c(=O)c1C=Nc1ccc(S(=O)(=O)N(C)C)cc1	-4	11*[inhibitor]	97	13	0	-7	102	6	101
N#CC(C#N)=Cc1c[nH]c(=O)c(C#N)c1Nc1ccccc1	-15	nt	nt	nt	3	3	nt	nt	nt
O=S(=O)(c1ccc(F)c(F)c1F)N1CCN(C(=S)NCc2ccccc2)CC1	-20	95	101	-3	-1	-7	nt	nt	nt
CC(=O)Oc1ccc(C(=O)N2c3ccccc3NC(=O)C2C)cc1 (centres undefined)	-3	102	100	3	4	13	nt	nt	nt
Cc1nc(CN2CCOCC2)cc(=O)[nH]1	2	2.0*[inhibitor]	2.0*[inhibitor]	-16	1	1	102	3	101
CC(C(=O)Nc1cc(Cl)cc(Cl)c1)N1CCCC1 (centres undefined)	3	110	104	10	10	-5	nt	nt	nt
Nc1nnc(CSCc2ccc(Cl)cc2Cl)s1	-4	106	130*	1	0	4	100	1	98
Cc1cccc(NC(=O)c2cccc(S(=O)(=O)N(C)c3ccccc3)c2)n1	5	nt	nt	nt	2	4	nt	nt	nt
C#CCOCCOCCOCCNc1nc(N2CCN(C(=O)[C@H](CCCCN)n3cc([C@@H](N)CO)nn3)CC2)nc(N2CCN(C(=O)[C@H](Cc3cc4ccccc4[nH]3)n3cc([C@@H](N)CO)nn3)CC2)n1	-2	139*	107	1	110*	34	114	8	102
Cc1ccc2[nH]c(C(=O)NCCN3CCCC3)cc2c1	12	137*	109	9	7	4	110	-6	98
COc1ccc(CNC(=O)c2ccc(CS(=O)(=O)c3ccc(Br)cc3)o2)cc1	3	102	99	1	3	1	nt	nt	nt
O=C(Cn1cc(/C=N/NC(=O)c2cccc3ccccc23)c2ccccc21)Nc1ccc(F)cc1	-20	38*[inhibitor]	38*[inhibitor]	-14	-7	-4	100	-5	100
